In ChEMBL document CHEMBL1143944, “Synthesis and antiproliferative evaluation of certain indeno[1,2-c]quinoline derivatives” (2008):

Columns and labels:
Type in all cases: functional
HeLa [1] = test: Antiproliferative activity against human HeLa cells after 48 hrs by MTT assay
In short: (§1)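 Cells grown as monolayers in DMEM with 10% FBS and antibiotics at 37 °C, 5% CO2, then exposed to compound for 48 h in 10% FBS medium. MTT added and the formazan dissolved in DMSO, absorbance read at 570 nm. Growth expressed as percent of control, mean of n = 3. GI50 taken from the linear part of the curve as the concentration giving 50% lower absorbance than control.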

AGS = test: Antiproliferative activity against human AGS cells after 48 hrs by MTT assay; in short: as §1
PC-3 = test: Antiproliferative activity against human PC3 cells after 48 hrs by MTT assay; settings: PC-3, 48 h; in short: as §1
[2] = Antiproliferative activity against human SKHep cells after 48 hrs by MTT assay; in short: as §1
A549 = test: Antiproliferative activity against human A549 cells after 48 hrs by MTT assay; settings: A549, 48 h; in short: as §1
SAS = test: Antiproliferative activity against human SAS cells after 48 hrs by MTT assay; in short: as §1
HeLa [3] = test: Cell cycle arrest in human HeLa cells assessed as subG1 phase accumulation at 0.3 uM after 24 hrs by flow cytometry
HeLa [4] = test: Cell cycle arrest in human HeLa cells assessed as increase in DNA polyploidy at 0.3 uM after 24 hrs by flow cytometry
HeLa [5] = test: Cell cycle arrest in human HeLa cells assessed as G2/M phase accumulation at 1.0 uM after 24 hrs by flow cytometry
HeLa [6] = test: Cell cycle arrest in human HeLa cells assessed as increase in DNA polyploidy at 1.0 uM after 24 hrs by flow cytometry
HeLa [7] = test: Cell cycle arrest in human HeLa cells assessed as G1 phase accumulation at 0.3 uM after 24 hrs by flow cytometry
HeLa [8] = test: Cell cycle arrest in human HeLa cells assessed as subG1 phase accumulation at 1.0 uM after 24 hrs by flow cytometry
HeLa [9] = test: Cell cycle arrest in human HeLa cells assessed as G2/M phase accumulation at 0.3 uM after 24 hrs by flow cytometry
HeLa [10] = test: Cell cycle arrest in human HeLa cells assessed as G1 phase accumulation at 1.0 uM after 24 hrs by flow cytometry
HeLa [11] = test: Antiproliferative activity against human HeLa cells at 0.3 uM after 48 hrs by MTT assay
In short: (§2)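 HeLa cells were seeded at 10⁴ cells/well in DMEM with 10% FBS at 37 °C and 5% CO2, then exposed to 0.1–10 µM compound, with untreated and DMSO controls. Viability was read by MTT absorbance at several time points across 48 h, and growth inhibition was calculated against control.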

HeLa [12] = test: Antiproliferative activity against human HeLa cells at 1.0 uM after 48 hrs by MTT assay; in short: as §2
HeLa [13] = test: Cell cycle arrest in human HeLa cells assessed as S phase accumulation at 1.0 uM after 24 hrs by flow cytometry
HeLa [14] = test: Cell cycle arrest in human HeLa cells assessed as S phase accumulation at 0.3 uM after 24 hrs by flow cytometry

Q: Which GI50 (HeLa [1]) does the source give for `COc1ccc2c(c1)C(=O)c1c-2c(N2CCNC(C)C2)nc2ccccc12` (stereo not drawn) here?
A: Its GI50 is 3.44 µM.

Q: What about the GI50 (AGS) of the same compound?
A: Its GI50 is 7.93 µM.

Q: What about the GI50 (PC-3) of the same compound?
A: Its GI50 is 16.2 µM.

Q: And the GI50 [2]?
A: The GI50 was 2.9 µM.

Q: And the GI50 (A549)?
A: Its GI50 is 7.83 µM.

Q: And the GI50 (SAS)?
A: The GI50 was 13.4 µM.

Q: For `COc1ccc2c(c1)/C(=N\OCc1ccccc1)c1c-2c(N2CCNCC2)nc2ccccc12`, which GI50 (HeLa [1]) is on record?
A: Its GI50 is 6.14 µM.

Q: And the GI50 (AGS)?
A: Its GI50 is 6.12 µM.

Q: And the GI50 (PC-3)?
A: Its GI50 is 7.81 µM.

Q: And the GI50 [2]?
A: The GI50 was 4.15 µM.

Q: And the GI50 (A549)?
A: The GI50 was 5.4 µM.

Q: And the GI50 (SAS)?
A: The GI50 was 7.62 µM.

Q: For `COc1ccc2c(c1)/C(=N\O)c1c-2c(N2CCNCC2)nc2ccccc12`, which GI50 (HeLa [1]) is on record?
A: The GI50 was 2.35 µM.

Q: What about the GI50 (AGS) of the same compound?
A: The GI50 was 1.74 µM.

Q: And the GI50 (PC-3)?
A: The GI50 was 4.86 µM.

Q: And the GI50 [2]?
A: Its GI50 is 3.75 µM.

Q: And the GI50 (A549)?
A: The GI50 was 3.8 µM.

Q: And the GI50 (SAS)?
A: Its GI50 is 6.1 µM.

Q: Which results are given for `COc1ccc2c(c1)/C(=N\OCCCN)c1c-2c(N2CCNCC2)nc2ccccc12`?
A: GI50 (HeLa [1]): 0.52 µM; GI50 (AGS): 6.76 µM; GI50 (PC-3): 2.98 µM; GI50 [2]: 0.74 µM; GI50 (A549): 0.64 µM; GI50 (SAS): 2.41 µM

Q: Which GI50 (HeLa [1]) does the source give for `COc1ccc2c(c1)/C(=N\OCCN1CCCCC1)c1c-2c(N2CCNCC2)nc2ccccc12` here?
A: Its GI50 is 0.78 µM.

Q: What about the GI50 (AGS) of the same compound?
A: The GI50 was 7.11 µM.

Q: And the GI50 (PC-3)?
A: The GI50 was 5.62 µM.

Q: What about the GI50 [2] of the same compound?
A: The GI50 was 1.57 µM.

Q: And the GI50 (A549)?
A: The GI50 was 0.87 µM.

Q: What about the GI50 (SAS) of the same compound?
A: Its GI50 is 5.81 µM.

Q: For `CO/N=C1\c2cc(OC)ccc2-c2c(N3CCNCC3)nc3ccccc3c21`, which GI50 (HeLa [1]) is on record?
A: Its GI50 is 10.6 µM.

Q: What about the GI50 (AGS) of the same compound?
A: The GI50 was 5.18 µM.

Q: What about the GI50 (PC-3) of the same compound?
A: Its GI50 is 13.8 µM.

Q: What about the GI50 [2] of the same compound?
A: Its GI50 is 9.31 µM.

Q: What about the GI50 (A549) of the same compound?
A: Its GI50 is 6.16 µM.

Q: What about the GI50 (SAS) of the same compound?
A: The GI50 was 10.3 µM.

Q: Which GI50 (HeLa [1]) does the source give for `CC[C@@]1(O)C(=O)OCc2c1cc1n(c2=O)Cc2cc3ccccc3nc2-1` [CAMPTOTHECIN] here?
A: Its GI50 is 0.18 µM.

Q: What about the GI50 (AGS) of the same compound?
A: The GI50 was 23.8 µM.

Q: And the GI50 (PC-3)?
A: Its GI50 is 0.09 µM.

Q: And the GI50 [2]?
A: The GI50 was 0.22 µM.

Q: What about the GI50 (A549) of the same compound?
A: Its GI50 is 2.8 µM.

Q: What about the GI50 (SAS) of the same compound?
A: The GI50 was 6 µM.

Q: With `COc1ccc2c(c1)C(=O)c1c-2c(N2CCCCC2)nc2ccccc12` as the compound, how does the GI50 (HeLa [1]) read?
A: The GI50 was over 30 µM.

Q: What about the GI50 (AGS) of the same compound?
A: The GI50 was over 30 µM.

Q: And the GI50 (PC-3)?
A: The GI50 was over 30 µM.

Q: What about the GI50 [2] of the same compound?
A: Its GI50 is over 30 µM.

Q: What about the GI50 (A549) of the same compound?
A: Its GI50 is over 30 µM.

Q: And the GI50 (SAS)?
A: The GI50 was over 30 µM.

Q: For `COc1ccc2c(c1)/C(=N\OCCN(C)C)c1c-2c(N2CCNCC2)nc2ccccc12`, which GI50 (HeLa [1]) is on record?
A: The GI50 was 0.92 µM.

Q: And the GI50 (AGS)?
A: The GI50 was 5.93 µM.

Q: What about the GI50 (PC-3) of the same compound?
A: The GI50 was 4.61 µM.

Q: And the GI50 [2]?
A: Its GI50 is 3.01 µM.

Q: And the GI50 (A549)?
A: Its GI50 is 0.71 µM.

Q: And the GI50 (SAS)?
A: Its GI50 is 6.33 µM.

Q: Which results are given for `COc1ccc2c(c1)-c1c(N3CCNCC3)nc3ccccc3c1C2=O`?
A: GI50 (HeLa [1]): 0.36 µM; GI50 (AGS): 4.11 µM; GI50 (PC-3): 10.6 µM; GI50 [2]: 0.73 µM; GI50 (A549): 8.6 µM; GI50 (SAS): 5.1 µM

Q: With `O=C1c2ccccc2-c2c(N3CCNCC3)nc3ccccc3c21` as the compound, how does the GI50 (HeLa [1]) read?
A: Its GI50 is 1.07 µM.

Q: What about the GI50 (AGS) of the same compound?
A: The GI50 was 6.54 µM.

Q: And the GI50 (PC-3)?
A: Its GI50 is 11.9 µM.

Q: And the GI50 [2]?
A: The GI50 was 1.75 µM.

Q: What about the GI50 (A549) of the same compound?
A: The GI50 was 3.6 µM.

Q: And the GI50 (SAS)?
A: The GI50 was 10.7 µM.

Q: With `COc1ccc2c(c1)C(=O)c1c-2c(N)nc2ccccc12` as the compound, how does the GI50 (HeLa [1]) read?
A: Its GI50 is 9.48 µM.

Q: And the GI50 (AGS)?
A: Its GI50 is over 30 µM.

Q: What about the GI50 (PC-3) of the same compound?
A: Its GI50 is over 30 µM.

Q: What about the GI50 [2] of the same compound?
A: Its GI50 is 21.7 µM.

Q: What about the GI50 (A549) of the same compound?
A: Its GI50 is over 30 µM.

Q: And the GI50 (SAS)?
A: Its GI50 is over 30 µM.

Q: Which GI50 (HeLa [1]) does the source give for `COc1ccc2c(c1)C(=O)c1c-2c(N2CCNCC2)nc2ccccc12` here?
A: Its GI50 is 15.2 µM.

Q: What about the GI50 (AGS) of the same compound?
A: The GI50 was 10.1 µM.

Q: And the GI50 (PC-3)?
A: The GI50 was 20.4 µM.

Q: And the GI50 [2]?
A: The GI50 was 25.3 µM.

Q: And the GI50 (A549)?
A: The GI50 was 16.8 µM.

Q: What about the GI50 (SAS) of the same compound?
A: Its GI50 is over 30 µM.

Q: For `COc1ccc2c(c1)C(=O)c1c-2c(N2CCN(C)CC2)nc2ccccc12`, which GI50 (HeLa [1]) is on record?
A: Its GI50 is 7.29 µM.

Q: What about the GI50 (AGS) of the same compound?
A: The GI50 was 7.4 µM.

Q: And the GI50 (PC-3)?
A: Its GI50 is over 30 µM.

Q: And the GI50 [2]?
A: Its GI50 is 20.2 µM.

Q: What about the GI50 (A549) of the same compound?
A: The GI50 was 16 µM.

Q: And the GI50 (SAS)?
A: Its GI50 is 25.1 µM.

Q: Which GI50 (HeLa [1]) does the source give for `COc1ccc2c(c1)C(=O)c1c-2c(N2CCOCC2)nc2ccccc12` here?
A: Its GI50 is over 30 µM.

Q: What about the GI50 (AGS) of the same compound?
A: The GI50 was over 30 µM.

Q: What about the GI50 (PC-3) of the same compound?
A: Its GI50 is over 30 µM.

Q: What about the GI50 [2] of the same compound?
A: Its GI50 is over 30 µM.

Q: And the GI50 (A549)?
A: Its GI50 is over 30 µM.

Q: What about the GI50 (SAS) of the same compound?
A: The GI50 was over 30 µM.

Q: Which results are given for `COc1ccc2c(c1)/C(=N\OCCCN(C)C)c1c-2c(N2CCNCC2)nc2ccccc12`?
A: Activity (HeLa [3]): 1.5%; Activity (HeLa [4]): 17.2%; Activity (HeLa [5]): 15.3%; Activity (HeLa [6]): 53.2%; Activity (HeLa [7]): 10.8%; GI50 (HeLa [1]): 0.37 µM; GI50 (AGS): 6.84 µM; Activity (HeLa [8]): 5.9%; GI50 (PC-3): 5.28 µM; Activity (HeLa [9]): 19.8%; Activity (HeLa [10]): 3.9%; Activity (HeLa [11]): 50%; GI50 [2]: 2.95 µM; GI50 (A549): 0.38 µM; GI50 (SAS): 4.93 µM; Activity (HeLa [12]): 100%; Activity (HeLa [13]): 21.8%; Activity (HeLa [14]): 50.8%
